# Measured values published in ChEMBL document CHEMBL2074545, “Transport of bile acids, sulfated steroids, estradiol 17-beta-D-glucuronide, and leukotriene C4 by human multidrug resistance protein 8 (ABCC11)” (Mol Pharmacol, 2004).
# What was measured:
# [1] = target: ATP-binding cassette sub-family C member 11 (Homo sapiens) (UniProt Q96J66); assay: TP_TRANSPORTER: inhibition of Estradiol-17beta-D-glucuronide uptake by Glycocholate at a concentration of 10 uM in membrane vesicle from MRP8-expressing LLC-PK1 cells; format: functional, cell membranes; set-up: scale not given: the % may be the effect or the level left
# Summary of the method: (§1)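 Vesicles (10 µg) from LLC-PK1-MRP8-3 cells incubated 10 min at 37°C with 1 µM [3H]E217βG plus modulator, in 0.25 M sucrose, 10 mM Tris-HCl pH 7.4, 10 mM MgCl2, creatine phosphate/creatine kinase, with 4 mM ATP or 4 mM AMP. Rapid filtration, scintillation counting. ATP-dependent uptake (ATP minus AMP) expressed as % of modulator-free uptake. At least three measurements, each in duplicate.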
# [2] = target: ATP-binding cassette sub-family C member 11 (Homo sapiens) (UniProt Q96J66); assay: TP_TRANSPORTER: inhibition of Estradiol-17beta-D-glucuronide uptake by Leukotrien C4 at a concentration of 1 uM in membrane vesicle from MRP8-expressing LLC-PK1 cells; format: functional, cell membranes; set-up: scale not given: the % may be the effect or the level left; summary of the method: as §1
# [3] = target: ATP-binding cassette sub-family C member 11 (Homo sapiens) (UniProt Q96J66); assay: TP_TRANSPORTER: inhibition of Estradiol-17beta-D-glucuronide uptake by Sildenifil at a concentration of 10 uM in membrane vesicle from MRP8-expressing LLC-PK1 cells; format: functional, cell membranes; set-up: scale not given: the % may be the effect or the level left; summary of the method: as §1
# [4] = target: ATP-binding cassette sub-family C member 11 (Homo sapiens) (UniProt Q96J66); assay: TP_TRANSPORTER: inhibition of Estradiol-17beta-D-glucuronide uptake by cGMP at a concentration of 10 uM in membrane vesicle from MRP8-expressing LLC-PK1 cells; format: functional, cell membranes; set-up: scale not given: the % may be the effect or the level left; summary of the method: as §1
# [5] = target: ATP-binding cassette sub-family C member 11 (Homo sapiens) (UniProt Q96J66); assay: TP_TRANSPORTER: inhibition of Estradiol-17beta-D-glucuronide uptake by Dehydroepiandrosterone-3-sulfate at a concentration of 10 uM in membrane vesicle from MRP8-expressing LLC-PK1 cells; format: functional, cell membranes; set-up: scale not given: the % may be the effect or the level left; summary of the method: as §1
# [6] = test system: C[C@]12CC[C@@H]3c4ccc(O)cc4CC[C@H]3[C@@H]1CC[C@@H]2O[C@@H]1O[C@H](C(=O)O)[C@@H](O)[C@H](O)[C@H]1O; details: LLC-PK1; Membrane vesicle
# [7] = test system: C[C@]12CC[C@H](OS(=O)(=O)O)CC1=CC[C@@H]1[C@@H]2CC[C@]2(C)C(=O)CC[C@@H]12; details: LLC-PK1; Membrane vesicle
# [8] = test system: CN(Cc1cnc2nc(N)nc(N)c2n1)c1ccc(C(=O)N[C@@H](CCC(=O)O)C(=O)O)cc1; details: LLC-PK1; Membrane vesicle
# [9] = target: ATP-binding cassette sub-family C member 11 (Homo sapiens) (UniProt Q96J66); assay: TP_TRANSPORTER: inhibition of Estradiol-17beta-D-glucuronide uptake by 2,4-dinitrophenyl-S-glutathione at a concentration of 10 uM in membrane vesicle from MRP8-expressing LLC-PK1 cells; format: functional, cell membranes; set-up: scale not given: the % may be the effect or the level left; summary of the method: as §1
# [10] = target: ATP-binding cassette sub-family C member 11 (Homo sapiens) (UniProt Q96J66); assay: TP_TRANSPORTER: inhibition of Estradiol-17beta-D-glucuronide uptake by Glycolithocholate at a concentration of 10 uM in membrane vesicle from MRP8-expressing LLC-PK1 cells; format: functional, cell membranes; set-up: scale not given: the % may be the effect or the level left; summary of the method: as §1
# [11] = target: ATP-binding cassette sub-family C member 11 (Homo sapiens) (UniProt Q96J66); assay: TP_TRANSPORTER: inhibition of Estradiol-17beta-D-glucuronide uptake by Probenecid at a concentration of 10 uM in membrane vesicle from MRP8-expressing LLC-PK1 cells; format: functional, cell membranes; set-up: scale not given: the % may be the effect or the level left; summary of the method: as §1
# [12] = target: ATP-binding cassette sub-family C member 11 (Homo sapiens) (UniProt Q96J66); assay: TP_TRANSPORTER: inhibition of Estradiol-17beta-D-glucuronide uptake by MK-571 at a concentration of 10 uM in membrane vesicle from MRP8-expressing LLC-PK1 cells; format: functional, cell membranes; set-up: scale not given: the % may be the effect or the level left; summary of the method: as §1
# [13] = target: ATP-binding cassette sub-family C member 11 (Homo sapiens) (UniProt Q96J66); assay: TP_TRANSPORTER: inhibition of Estradiol-17beta-D-glucuronide uptake by Indomethacin at a concentration of 10 uM in membrane vesicle from MRP8-expressing LLC-PK1 cells; format: functional, cell membranes; set-up: scale not given: the % may be the effect or the level left; summary of the method: as §1
# Chain of ATP-binding cassette sub-family C member 11 (Homo sapiens), Q96J66 (Q96J66 whole entry): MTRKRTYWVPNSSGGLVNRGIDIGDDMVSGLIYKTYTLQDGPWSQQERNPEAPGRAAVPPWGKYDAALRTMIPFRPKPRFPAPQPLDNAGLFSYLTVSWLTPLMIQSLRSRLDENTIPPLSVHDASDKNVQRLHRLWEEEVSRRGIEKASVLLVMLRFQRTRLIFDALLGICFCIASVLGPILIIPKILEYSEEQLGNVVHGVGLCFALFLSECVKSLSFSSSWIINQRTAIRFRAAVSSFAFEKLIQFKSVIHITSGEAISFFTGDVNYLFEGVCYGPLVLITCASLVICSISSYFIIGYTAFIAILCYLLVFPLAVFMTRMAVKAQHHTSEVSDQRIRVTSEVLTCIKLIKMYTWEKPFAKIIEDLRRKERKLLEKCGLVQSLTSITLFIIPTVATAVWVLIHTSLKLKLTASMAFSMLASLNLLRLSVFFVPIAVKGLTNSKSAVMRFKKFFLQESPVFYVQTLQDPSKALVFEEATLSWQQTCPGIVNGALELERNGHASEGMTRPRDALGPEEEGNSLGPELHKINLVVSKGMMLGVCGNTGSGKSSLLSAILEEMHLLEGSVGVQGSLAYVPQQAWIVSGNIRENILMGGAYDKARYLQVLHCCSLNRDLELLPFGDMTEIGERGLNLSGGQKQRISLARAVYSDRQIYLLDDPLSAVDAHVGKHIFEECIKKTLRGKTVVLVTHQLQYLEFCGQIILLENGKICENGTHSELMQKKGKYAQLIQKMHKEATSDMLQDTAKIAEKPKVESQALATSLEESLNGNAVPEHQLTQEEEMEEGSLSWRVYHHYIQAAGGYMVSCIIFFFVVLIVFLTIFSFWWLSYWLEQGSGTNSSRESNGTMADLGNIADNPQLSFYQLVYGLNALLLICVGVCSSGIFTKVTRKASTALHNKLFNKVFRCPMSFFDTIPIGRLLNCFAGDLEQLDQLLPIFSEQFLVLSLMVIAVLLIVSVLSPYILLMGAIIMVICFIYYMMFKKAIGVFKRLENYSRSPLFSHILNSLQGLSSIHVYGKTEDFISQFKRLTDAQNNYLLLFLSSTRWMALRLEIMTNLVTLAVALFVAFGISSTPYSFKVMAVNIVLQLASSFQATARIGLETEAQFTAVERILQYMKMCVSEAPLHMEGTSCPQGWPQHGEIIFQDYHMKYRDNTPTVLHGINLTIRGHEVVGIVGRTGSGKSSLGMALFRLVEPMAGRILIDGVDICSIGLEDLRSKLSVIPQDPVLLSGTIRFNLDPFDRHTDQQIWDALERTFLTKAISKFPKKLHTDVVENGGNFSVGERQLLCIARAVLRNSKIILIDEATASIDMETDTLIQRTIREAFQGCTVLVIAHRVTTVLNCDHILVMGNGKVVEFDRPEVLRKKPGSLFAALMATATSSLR
# Chain of ATP-binding cassette sub-family C member 11 (Homo sapiens) (Q96J66 whole entry): as above
compound,measurement,setting,value
C[C@H](CCC(=O)NCC(=O)O)[C@H]1CC[C@H]2[C@@H]3[C@H](O)C[C@@H]4C[C@H](O)CC[C@]4(C)[C@H]3C[C@H](O)[C@]12C,Activity,[1],62%
CCCCC/C=C\C\C=C/C=C/C=C/[C@@H](SC[C@@H](NC(=O)CC[C@H](N)C(=O)O)C(=O)NCC(=O)O)[C@@H](O)CCCC(=O)O,Activity,[2],72%
CCCc1nn(C)c2c(=O)[nH]c(-c3cc(S(=O)(=O)N4CCN(C)CC4)ccc3OCC)nc12,Activity,[3],79%
Nc1nc2c(ncn2[C@@H]2O[C@@H]3COP(=O)(O)O[C@H]3[C@H]2O)c(=O)[nH]1,Activity,[4],73%
C[C@]12CC[C@H](OS(=O)(=O)O)CC1=CC[C@@H]1[C@@H]2CC[C@]2(C)C(=O)CC[C@@H]12,Activity,[5],196%
"ATP-binding cassette sub-family C member 11 (Homo sapiens), Q96J66",Km,[6],62.9 µM
same,Km,[7],13 µM
same,Km,[8],957 µM
N[C@@H](CCC(=O)N[C@H](CSc1ccc([N+](=O)[O-])cc1[N+](=O)[O-])C(=O)NCC(=O)O)C(=O)O,Activity,[9],17%
C[C@H](CCC(=O)NCC(=O)O)[C@H]1CC[C@H]2[C@@H]3CC[C@@H]4C[C@H](O)CC[C@]4(C)[C@H]3CC[C@]12C,Activity,[10],16%
CCCN(CCC)S(=O)(=O)c1ccc(C(=O)O)cc1,Activity,[11],76%
CN(C)C(=O)CCSC(SCCC(=O)O)c1cccc(/C=C/c2ccc3ccc(Cl)cc3n2)c1 (stereo not drawn),Activity,[12],25%
COc1ccc2c(c1)c(CC(=O)O)c(C)n2C(=O)c1ccc(Cl)cc1,Activity,[13],64%
